Data as given in ChEMBL document CHEMBL1122913, “Novel dopamine receptor agonists and antagonists with preferential action on autoreceptors” (1985).
The source made the active and inactive calls. No cut-off for these calls is given here.

What was measured:
Rattus norvegicus [1] = assay: Effective dose against DOPA accumulation in rat brain striatal region after no pretreatment by subcutaneous administration; format: functional; details: sc
Outline: (§1)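 Untreated male Sprague-Dawley rats (200-300 g) received test drug sc 65 min and NSD 1015 100 mg/kg ip 30 min before death; saline controls. Limbic or striatal DOPA measured by HPLC-electrochemical detection. ED50 is the dose giving half-maximal increase or decrease of DOPA formation, from 4-5 dose levels (n = 3-10); controls = 100%.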

Rattus norvegicus [2] = assay: Effective dose against DOPA accumulation in rat brain limbic region after no pretreatment by subcutaneous administration; format: functional; details: sc; outline: as §1
Rattus norvegicus [3] = organism: Rattus norvegicus; assay: Locomotor activity after no pretreatment in rat at low-dose region expressed as percent of saline control; format: functional
Rattus norvegicus [4] = assay: Effective dose against DOPA accumulation in rat brain striatal region after reserpine pretreatment by subcutaneous administration; No significant effect of 16 mg/kg subcutaneous administration; format: functional, organism-based; set-up: dose 16 mg/kg
Rattus norvegicus [5] = organism: Rattus norvegicus; assay: Locomotor activity after reserpine pretreatment in rat; format: functional
Outline: (§2)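 Rats received reserpine 10 mg/kg ip 6 h and DL-α-methyl-p-tyrosine methyl ester 250 mg/kg ip 1 h before, then test drug sc immediately before the session. Photocell counts accumulated over 30 min, mean ± SEM, n = 4-9; t test vs saline controls. Haloperidol 0.3 mg/kg ip 30 min before test drug used for blockade.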

Rattus norvegicus [6] = organism: Rattus norvegicus; assay: Locomotor activity after no pretreatment in rat at high-dose region expressed as percent of saline control; format: functional
Rattus norvegicus [7] = assay: Effective dose against DOPA accumulation in rat brain limbic region after reserpine pretreatment by subcutaneous administration; No significant effect of 16 mg/kg subcutaneous administration; format: functional, organism-based; set-up: dose 16 mg/kg
Rattus norvegicus [8] = assay: Effective dose against DOPA accumulation in rat brain limbic region after reserpine pretreatment by subcutaneous administration; No significant effect at 0.5 mg/kg intraperitoneal administration; format: functional, organism-based; set-up: dose 0.5 mg/kg
Rattus norvegicus [9] = organism: Rattus norvegicus; assay: Locomotor activity after reserpine pretreatment in rat; Not Tested; format: functional, organism-based
Rattus norvegicus [10] = assay: Effective dose against DOPA accumulation in rat brain striatal region after reserpine pretreatment by subcutaneous administration; No significant effect at 0.5 mg/kg intraperitoneal administration; format: functional, organism-based; set-up: dose 0.5 mg/kg
Rattus norvegicus [11] = assay: Effective dose against DOPA accumulation in rat brain striatal region after reserpine pretreatment by subcutaneous administration; format: functional; details: sc
Outline: (§3)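 Male Sprague-Dawley rats (200-300 g), reserpine 5 mg/kg ip 18 h, test drug sc 60 min, and NSD 1015 100 mg/kg ip 30 min before death; saline controls. Limbic and striatal DOPA measured by HPLC-electrochemical detection. ED50 is the dose giving half-maximal decrease of DOPA formation, estimated from 4-7 dose levels (n = 3); controls = 100%.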

Rattus norvegicus [12] = organism: Rattus norvegicus; assay: Locomotor activity after no pretreatment in rat at high-dose region expressed as percent of saline control; Inactive; format: functional, organism-based
Rattus norvegicus [13] = assay: Effective dose against DOPA accumulation in rat brain limbic region after no pretreatment by subcutaneous administration; No significant effect of 16 mg/kg subcutaneous administration; format: functional, organism-based; set-up: dose 16 mg/kg
Rattus norvegicus [14] = organism: Rattus norvegicus; assay: Locomotor activity after no pretreatment in rat at low-dose region expressed as percent of saline control; Inactive; format: functional, organism-based
Rattus norvegicus [15] = assay: Effective dose against DOPA accumulation in rat brain limbic region after reserpine pretreatment by subcutaneous administration; format: functional; details: sc; outline: as §3
Rattus norvegicus [16] = assay: Effective dose against DOPA accumulation in rat brain striatal region after no pretreatment by subcutaneous administration; No significant effect of 16 mg/kg subcutaneous administration; format: functional, organism-based; set-up: dose 16 mg/kg
Rattus norvegicus [17] = organism: Rattus norvegicus; assay: Locomotor activity after reserpine pretreatment in rat(p<0.001); format: functional; outline: as §2

## CCCN(CCC)[C@@H]1CCc2c(OC)cccc2[C@@H]1C.Cl
Rattus norvegicus [1]
  ED50: 3 mg/kg
Rattus norvegicus [2]
  ED50: 4 mg/kg
Rattus norvegicus [3]
  Control: 144%
Rattus norvegicus [4]
  ED50: inactive
Rattus norvegicus [5]
  Accumulated counts/30 min: 4
Rattus norvegicus [6]
  Control: 49%
Rattus norvegicus [7]
  ED50: inactive

## O=C(CCCN1CCC(O)(c2ccc(Cl)cc2)CC1)c1ccc(F)cc1 [HALOPERIDOL]
Rattus norvegicus [1]
  ED50: 0.07 mg/kg
Rattus norvegicus [2]
  ED50: 0.07 mg/kg
Rattus norvegicus [8]
  ED50: inactive
Rattus norvegicus [3]
  Control: 75%
Rattus norvegicus [9]
  Accumulated counts/30 min: inactive
Rattus norvegicus [10]
  ED50: inactive
Rattus norvegicus [6]
  Control: 3%

## CCCN(CCC)[C@H]1CCc2c(OC)cccc2[C@H]1C.Cl
Rattus norvegicus [11]
  ED50: 1.8 mg/kg
Rattus norvegicus [12]
  Control: inactive
Rattus norvegicus [13]
  ED50: inactive
Rattus norvegicus [14]
  Control: inactive
Rattus norvegicus [15]
  ED50: 1.7 mg/kg
Rattus norvegicus [16]
  ED50: inactive
Rattus norvegicus [5]
  Accumulated counts/30 min: 8

## CCCN(CCC)[C@@H]1CCc2c(O)cccc2[C@@H]1C.Cl
Rattus norvegicus [1]
  ED50: 2.8 mg/kg
Rattus norvegicus [2]
  ED50: 3 mg/kg
Rattus norvegicus [3]
  Control: 128%
Rattus norvegicus [4]
  ED50: inactive
Rattus norvegicus [5]
  Accumulated counts/30: 6
Rattus norvegicus [6]
  Control: 69%
Rattus norvegicus [7]
  ED50: inactive

## CCCN(CCC)[C@H]1CCc2c(O)cccc2[C@H]1C.Cl
Rattus norvegicus [11]
  ED50: 0.1 mg/kg
Rattus norvegicus [1]
  ED50: 0.25 mg/kg
Rattus norvegicus [2]
  ED50: 0.25 mg/kg
Rattus norvegicus [3]
  Control: 65%
Rattus norvegicus [15]
  ED50: 0.09 mg/kg
Rattus norvegicus [5]
  Accumulated counts/30 min: 79
Rattus norvegicus [6]
  Control: 171%

## CN1CCc2cccc3c2[C@H]1Cc1ccc(O)c(O)c1-3 [APOMORPHINE]
Rattus norvegicus [11]
  ED50: 0.07 mg/kg
Rattus norvegicus [3]
  Control: 52%
Rattus norvegicus [15]
  ED50: 0.06 mg/kg
Rattus norvegicus [17]
  Accumulated counts/30: 361
Rattus norvegicus [6]
  Control: 277%
